The source of these data is ChEMBL document CHEMBL5715941, “AZD1152, a selective inhibitor of Aurora B kinase, inhibits human tumor xenograft growth by inducing apoptosis” (Clin Cancer Res, 2007).

Assay [1] relates to SW-620. In words: Antitumor activity against human SW620 cells xenografted in immunodeficient Swiss athymic mouse assessed as maximum inhibition of tumor volume at 25 mg/kg/day, iv for 3 days on days 6 to 8 and measured on day 13 relative to control. Type of assay: functional. As to conditions: SW-620, 192 h, time 8 day. A digest of the protocol: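 Male Swiss nude mice bearing s.c. flank SW620 xenografts (cells in Matrigel), randomized (n = 8-11) at 0.2-0.3 cm3. AZD1152 in Tris buffer pH 9, or vehicle, given as a once-daily i.v. or i.p. bolus. Caliper volumes up to 3×/week; inhibition from change in control vs treated volume; one-tailed t test.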
For orientation: Xenograft models place foreign cells or tissue in a host animal.

Assay [2] deals with SW-620. As to the kind of experiment: Antitumor activity against human SW620 cells xenografted in immunodeficient Swiss athymic mouse assessed as inhibition of tumor volume at 25 mg/kg/day, sc for 48 hrs on days 7 to 9 and measured on day 23 relative to control. The class given is functional. As to conditions: SW-620, 408 h, time 17 day. A digest of the protocol: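 Male Swiss athymic nude mice, 8-12 wk; tumor cells (1×10^6-1×10^7, 50:50 Matrigel) implanted s.c. on flank. Randomized (n = 8-11) at 0.2-0.5 cm3. AZD1152 in Tris buffer pH 9, or vehicle (0.3 mol/L Tris), by 48-h s.c. osmotic mini-pump infusion (two 24-h pumps in sequence). Caliper volumes up to 3×/week; growth inhibition from change in control vs treated volume; one-tailed t test.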

Assay [3] relates to SW-620. In words: Antitumor activity against human SW620 cells xenografted in nude athymic rat assessed as proportion of polyploid DNA content in tumor cells at 25 mg/kg/day, iv for 1 to 5 consecutive days by flow cytometry analysis relative to control. The class given is functional. As to conditions: time 1-5 day. The gist of the method:
(§1)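 Nude rats with SW620 xenografts (0.5-1 cm3) were given vehicle or AZD1152 at 25 mg/kg/d as an i.v. bolus once daily on days 1-4. Subgroups (n = 3) were killed on days 0, 5, 9, 12, 16 and 19. Disaggregated tumors were analyzed by flow cytometry for PhH3 (% of control) and for 4N and >4N DNA (fold over control).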

In assay [4] the test system is SW-620. In words: Antitumor activity against human SW620 cells xenografted in nude athymic rat assessed as proportion of 4N DNA content in tumor cells at 25 mg/kg/day, iv for 1 to 5 consecutive days by flow cytometry analysis relative to control. The class given is functional. As to conditions: time 1-5 day. The gist of the method:
as §1

For assay [5], the system named is SW-620. As to the kind of experiment: Antitumor activity against human SW620 cells xenografted in nude athymic rat assessed as suppression in PhH3 at 25 mg/kg/day, iv for 4 consecutive days and measured during dosing period (days 1 to 4) by flow cytometry analysis relative to control. As to conditions: time 1 to 4 day.

A word on the inhibition in vivo: it is the percentage by which the read-out fell short of the control. With `CCN(CCCOc1ccc2c(Nc3cc(CC(=O)Nc4cccc(F)c4)[nH]n3)ncnc2c1)CCOP(=O)(O)O` [BARASERTIB], the inhibition in vivo at 25 mg/kg/day stood at 91% in the assay on SW-620 [1] and 49% in the assay on SW-620 [2]. The Activity with SW-620 [3] was 67%; in the assay on SW-620 [4] it was 60%; in the assay with SW-620 [5] it was about 40%.
